Here are results for nine molecules from ChEMBL document CHEMBL1165856, “Naftifine-analogues as anti-Trypanosoma cruzi agents” (Eur J Med Chem, 2010).

One data set has as its system Trichophyton rubrum. Put plainly: Antifungal activity against Trichophyton rubrum C 113 after 48 hrs. It is filed as functional. The conditions noted are these: C 113, 48 h. The method, boiled down: (§1)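 Dermatophytes were tested by CLSI M38-A microdilution in MOPS-buffered RPMI 1640 at pH 7.0. Inoculum is 10³ CFU/mL, with two-fold serial compound dilutions and final DMSO ≤1%. Trays are kept at 28–30 °C in a moist, dark chamber. MIC is the lowest concentration with total growth inhibition, read visually when control growth allows.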

For data set [1], the system named is Trypanosoma cruzi. Description: Antitrypanosomal activity against Trypanosoma cruzi Tulahuen 2 at 25 uM. The data set is classed as functional. The method, boiled down:
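Tulahuen 2 epimastigotes (8 × 10⁶ cells/mL, 28 °C, BHI-tryptose with 5% FBS) were exposed to a single drug concentration, with final DMSO ≤0.4% and a vehicle control. Percent growth inhibition = {1 − [(Ap − A0p)/(Ac − A0c)]} × 100, using A600 of drug and control cultures at day 0 and day 5.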

The next data set relates to Saccharomyces cerevisiae. Description: Antifungal activity against Saccharomyces cerevisiae ATCC 9763 after 48 hrs. The data set is classed as functional. The conditions noted are these: ATCC 9763, 48 h. The method, boiled down: (§2)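 CLSI M27-A2 broth microdilution in RPMI 1640 buffered to pH 7.0 with MOPS. Inoculum is 10³ CFU/mL from Sabouraud-grown yeasts. Compound is two-fold serially diluted, final DMSO ≤1%. Incubated at 35 °C in a moist, dark chamber and read visually at 48 h. MIC is the lowest concentration giving total growth inhibition.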

For a further data set, the system named is Aspergillus flavus. Description: Antifungal activity against Aspergillus flavus ATCC 9170 after 48 hrs. It is filed as functional. The conditions noted are these: ATCC 9170, 48 h. In a few lines: (§3)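 Aspergillus spp. were tested by CLSI M38-A broth microdilution in RPMI 1640 with MOPS at pH 7.0. Spore inoculum is 10³ CFU/mL, with two-fold compound dilutions and final DMSO ≤1%. Incubated at 35 °C in a moist, dark chamber. MIC is read visually as total growth inhibition, at a time set by growth of the control fungus.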

Another data set relates to Cryptococcus neoformans. Put plainly: Antifungal activity against Cryptococcus neoformans ATCC 32264 after 48 hrs. It is filed as functional. In a few lines: as §2
The test system of a further data set is Nannizzia gypsea. Put plainly: Antifungal activity against Microsporum gypseum C 115 after 48 hrs. The following applies: C 115, 48 h. It is filed as functional. In a few lines:
as §1

In the next data set the test system is Aspergillus fumigatus. Put plainly: Antifungal activity against Aspergillus fumigatus ATCC 26934 after 48 hrs. The conditions noted are these: ATCC 26934, 48 h. It is filed as functional. In a few lines:
as §3

Data set [2] has as its system Trichophyton mentagrophytes. Put plainly: Antifungal activity against Trichophyton mentagrophytes ATCC 9972 after 48 hrs. The conditions noted are these: ATCC 9972, 48 h. The data set is classed as functional. In a few lines:
as §1

The test system of the next data set is Candida tropicalis. Put plainly: Antifungal activity against Candida tropicalis C 131 2000 after 48 hrs. The data set is classed as functional. In a few lines: as §2
The test system of another data set is Candida albicans. Put plainly: Antifungal activity against Candida albicans ATCC 10231 after 48 hrs. The data set is classed as functional. The conditions noted are these: ATCC 10231, 48 h. In a few lines:
as §2

The test system of a further data set is Aspergillus niger. Description: Antifungal activity against Aspergillus niger ATCC 9029 after 48 hrs. The conditions noted are these: ATCC 9029, 48 h. It is filed as functional. The method, boiled down:
as §3

The test system of data set [3] is Trypanosoma cruzi. Description: Antitrypanosomal activity against Trypanosoma cruzi Tulahuen 2. The following applies: read-out: ID50 (the source's name). It is filed as functional. In a few lines:
(§4)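 Epimastigotes were grown at 28 °C in BHI-tryptose with 5% FBS. Stationary-phase parasites are inoculated at 8 × 10⁶ cells/mL into medium containing increasing drug concentrations from DMSO stock (final DMSO ≤0.4%; vehicle control). Growth is followed by A600. ID50 is the concentration that halves the day-5 absorbance ratio relative to control.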

Data set [4] concerns Trypanosoma cruzi. Description: Antitrypanosomal activity against Trypanosoma cruzi CL Brener. The data set is classed as functional. The conditions noted are these: read-out: ID50 (the source's name). In a few lines:
as §4

Data set [5] is described as follows: Selectivity index, ratio of ID50 for mouse J774 cells to ID50 for Trypanosoma cruzi Tulahuen 2. It is filed as toxicity, cell-based. The following applies: J774 cells versus Trypanosoma cruzi Tulahuen 2. The method, boiled down: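 Selectivity index is the ID50 in J-774 macrophages (48 h MTT) divided by the ID50 against Tulahuen 2 epimastigotes (day-5 A600 growth).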

A short description of data set [6]: Cytotoxicity against mouse J774 cells after 48 hrs by MTT assay. The conditions noted are these: read-out: ID50. The data set is classed as cell-based. In a few lines: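 J-774 macrophages were seeded at 1 × 10⁵ cells/well in RPMI 1640 with 20% heat-inactivated FCS and left to attach for 48 h at 37 °C in 5% CO₂. Cells were then exposed to compounds for 48 h. MTT was added at 0.4 mg/mL final, formazan was dissolved in DMSO, and A595 was read. ID50 is the concentration cutting control absorbance by 50%, averaged over three experiments.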
Background: Tetrazolium dyes change colour on reduction, which living cells bring about.

Setting [7] is: Cryptococcus neoformans, ATCC 32264, 48 h, read-out: MIC.
The mark [8] stands for this setting: Candida tropicalis, C 131 2000, 48 h, read-out: MIC.
[9] abbreviates: Cryptococcus neoformans, ATCC 32264, 48 h.

SMILES strings stand for the structures. In brackets after ≈: the same amount, converted by molar mass. Several values for one entry are separate records, joined by “and”; a condition that tells them apart may be missing. Equal values may be shown once.

In general, MIC refers to the lowest concentration found to suppress growth. As usually defined, the inhibition is the share of the control response that was lost under treatment. Regarding `C=CCNC(=S)N/N=C/c1ccc2c(c1)[n+]([O-])c(C#N)c(N)[n+]2[O-]`, the MIC against Trichophyton rubrum, in the data set on Saccharomyces cerevisiae, in the data set on Aspergillus flavus, in the data set on Cryptococcus neoformans (setting [7]), against Nannizzia gypsea and against Aspergillus fumigatus was more than 250 mg/L each time. Further, the minimum inhibitory concentration (MIC) (in data set [2]; in the data set on Candida tropicalis (setting [8]); against Candida albicans; against Aspergillus niger) was more than 250 mg/L in each case. The molecule further had an inhibition at 25 µM with Trypanosoma cruzi [1] of 6%.

As a reminder, the MFC is the smallest concentration meeting the test's criterion for killing the fungus. Take `C=CCNC(=S)N/N=C/c1ccc2c(c1)[n+]([O-])c(C(=O)Nc1ccccc1)c(C)[n+]2[O-]`: the MFC against Trichophyton rubrum was 250 mg/L (≈ 573 µM); in the data set with Cryptococcus neoformans (setting [9]) it was more than 250 mg/L; in the data set on Nannizzia gypsea it was 250 mg/L (≈ 573 µM); in data set [2], 250 mg/L (≈ 573 µM). For the same molecule, the MIC with Trichophyton rubrum was 250 mg/L (≈ 573 µM); against Saccharomyces cerevisiae it was more than 250 mg/L; in the data set with Aspergillus flavus, more than 250 mg/L; with Cryptococcus neoformans (setting [7]), 250 mg/L (≈ 573 µM); against Nannizzia gypsea, 250 mg/L (≈ 573 µM); against Aspergillus fumigatus, more than 250 mg/L. Further, the minimal inhibitory concentration (MIC) in data set [2] was 250 mg/L (≈ 573 µM); with Candida tropicalis (setting [8]), more than 250 mg/L; against Candida albicans, more than 250 mg/L; against Aspergillus niger it was more than 250 mg/L. The molecule also gave an inhibition at 25 µM with Trypanosoma cruzi [1] of 0%.

In the case of `C=CCNC(=S)N/N=C/c1ccc2c(c1)[n+]([O-])c(C)c(C)[n+]2[O-]`, the MIC in the data set with Trichophyton rubrum, against Saccharomyces cerevisiae, against Aspergillus flavus, with Cryptococcus neoformans (setting [7]), against Nannizzia gypsea and against Aspergillus fumigatus was more than 250 mg/L throughout. The MIC (in data set [2]; in the data set on Candida tropicalis (setting [8]); against Candida albicans; with Aspergillus niger) was more than 250 mg/L in each case. In addition, in the data set with Trypanosoma cruzi [1], the inhibition at 25 µM came out at 21%.

For the molecule `COc1nn(CCOCCN2CCN(C/C=C/c3ccccc3)CC2)c2ccc([N+](=O)[O-])cc12`, the results for the IC50 in the data set on Trypanosoma cruzi [3] and with Trypanosoma cruzi [4] were 3.8 µM and 7.9 µM, respectively. Further, the MFC in the data set on Trichophyton rubrum is 125 mg/L (≈ 268 µM); against Saccharomyces cerevisiae, 62.5 mg/L (≈ 134 µM); in the data set with Cryptococcus neoformans (setting [9]), 62.5 mg/L (≈ 134 µM); against Nannizzia gypsea, 125 mg/L (≈ 268 µM); in data set [2], 125 mg/L (≈ 268 µM); in the data set with Candida albicans, 125 mg/L (≈ 268 µM). The MIC is 62.5 mg/L (≈ 134 µM) in the data set on Trichophyton rubrum; 62.5 mg/L (≈ 134 µM) in the data set with Saccharomyces cerevisiae; more than 250 mg/L against Aspergillus flavus; 62.5 mg/L (≈ 134 µM) in the data set with Cryptococcus neoformans (setting [7]); 62.5 mg/L (≈ 134 µM) against Nannizzia gypsea; more than 250 mg/L in the data set on Aspergillus fumigatus. Moreover, the MIC in data set [2] is 62.5 mg/L (≈ 134 µM); in the data set with Candida tropicalis, 125 mg/L (≈ 268 µM); in the data set with Candida tropicalis (setting [8]), 125 mg/L (≈ 268 µM); against Candida albicans, 125 mg/L (≈ 268 µM); in the data set with Aspergillus niger it was more than 250 mg/L. Moreover, the selectivity ratio in [5] is less than 26.3. For the same molecule, the CC50 at 48 h in [6] was less than 100 µM.

For `N#Cc1c2ccccc2[n+]([O-])n1C/C=C/c1ccccc1`, the MFC (against Trichophyton rubrum; against Nannizzia gypsea; in data set [2]) was 125 mg/L (≈ 454 µM) throughout. For the same molecule, the minimal inhibitory concentration (MIC) was 62.5 mg/L (≈ 227 µM) in the data set on Trichophyton rubrum; more than 250 mg/L against Saccharomyces cerevisiae; more than 250 mg/L in the data set with Aspergillus flavus; more than 250 mg/L in the data set with Cryptococcus neoformans (setting [7]); 62.5 mg/L (≈ 227 µM) in the data set on Nannizzia gypsea; more than 250 mg/L in the data set on Aspergillus fumigatus. In addition, the minimum inhibitory concentration (MIC) in [2] is 62.5 mg/L (≈ 227 µM); in the data set with Candida tropicalis (setting [8]) it was more than 250 mg/L; against Candida albicans it was more than 250 mg/L; against Aspergillus niger, more than 250 mg/L. This molecule also registered an inhibition at 25 µM in the data set with Trypanosoma cruzi [1] of 28%.

Regarding `[O-][n+]1onc2ccc(CN3CCN(C/C=C/c4ccccc4)CC3)cc21`, at 25 µM the inhibition in the data set on Trypanosoma cruzi [1] was 14%.

Consider `O=[N+]([O-])c1ccc2c(c1)c(OCc1ccccc1)nn2CCCCCN1CCN(C/C=C/c2ccccc2)CC1`, for which the IC50 in the data set with Trypanosoma cruzi [3] was 10.6 µM; with Trypanosoma cruzi [4] it was 4.5 µM. Also, the MFC (against Trichophyton rubrum; with Nannizzia gypsea; in [2]) was 125 mg/L (≈ 232 µM) in each case. Further, the minimum inhibitory concentration (MIC) in the data set with Trichophyton rubrum is 62.5 mg/L (≈ 116 µM); in the data set with Saccharomyces cerevisiae, more than 250 mg/L; with Aspergillus flavus it was more than 250 mg/L; in the data set with Cryptococcus neoformans, 62.5 mg/L and 31.2 mg/L; in the data set with Nannizzia gypsea, 62.5 mg/L (≈ 116 µM); in the data set with Aspergillus fumigatus, more than 250 mg/L. Further, the MIC was 62.5 mg/L (≈ 116 µM) in [2], more than 250 mg/L in the data set on Candida tropicalis (setting [8]), more than 250 mg/L against Candida albicans and more than 250 mg/L in the data set with Aspergillus niger. In data set [5], the selectivity ratio was less than 9.4. The CC50 at 48 h in data set [6] is less than 100 µM.

Take `CN(C/C=C/c1ccccc1)Cc1ccc2no[n+]([O-])c2c1`: the IC50 is 22.6 µM in the data set on Trypanosoma cruzi [3] and 16.9 µM with Trypanosoma cruzi [4]. In data set [5], the selectivity ratio was less than 4.4. In [6], the CC50 at 48 h is less than 100 µM.

Turning to `C=CCNC(=S)N/N=C/c1ccc2no[n+]([O-])c2c1`, the MIC in the data set on Trichophyton rubrum, against Saccharomyces cerevisiae, against Aspergillus flavus, in the data set with Cryptococcus neoformans (setting [7]), against Nannizzia gypsea and with Aspergillus fumigatus was more than 250 mg/L in each case. Besides, the MIC (in data set [2]; with Candida tropicalis (setting [8]); in the data set on Candida albicans; in the data set with Aspergillus niger) was more than 250 mg/L in each case. The molecule also yielded an inhibition at 25 µM in the data set with Trypanosoma cruzi [1] of 33%.
